Assay outcomes as filed in PubChem BioAssay.
Most compounds without a hit are left out; they make up all but 2.5% or so of the library.
Insulin prom up: MIN6 insulin promoter up-regulation; MIN6 insulin promoter-GFP reporter, high-content imaging; active compounds read high; z-score at 5 µM; actives 0.3% (n = 190,000);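 active = z-score above 3 at 5 µM with at least 500 cells counted in the well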
NPY-Y2 PAM-ag: potentiates or activates human NPY-Y2 receptor | actives 0.45% (n = 220,000) | P49146 | activation, % at 3.6 µM | cells expressing NPY-Y2, potentiator/agonist read-out; in the data active = activation above about 27%;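 also: cells stimulated with NPY near EC25 plus isoproterenol at EC100; 0% = vehicle plus submaximal agonist and 100% = vehicle plus saturating agonist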
Target sequence (P49146 whole entry, looked up): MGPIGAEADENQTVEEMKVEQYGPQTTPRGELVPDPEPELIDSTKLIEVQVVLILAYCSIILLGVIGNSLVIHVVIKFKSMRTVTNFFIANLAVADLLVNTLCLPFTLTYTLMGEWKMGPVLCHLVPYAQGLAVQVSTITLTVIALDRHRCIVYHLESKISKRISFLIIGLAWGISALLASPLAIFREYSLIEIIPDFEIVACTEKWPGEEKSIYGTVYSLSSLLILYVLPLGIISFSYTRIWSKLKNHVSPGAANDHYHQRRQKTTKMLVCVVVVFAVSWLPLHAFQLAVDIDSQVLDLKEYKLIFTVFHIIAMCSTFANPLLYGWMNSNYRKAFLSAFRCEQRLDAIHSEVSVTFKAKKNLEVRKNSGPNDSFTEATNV
INS promoter inh: TRM-6 insulin promoter activity inhibition. actives 0.9% (n = 130,000). TRM-6 cells (human fetal islet line), insulin promoter-eGFP reporter, imaging; reporter expression induced with tamoxifen. inhibition, % at 2 µM;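 active = inhibition above the mean plus 3 SD, with well images judged a real hit on visual review, cut at about 60% in these data, passing the limit was not always enough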
NPY Y2 blocker: blocks the human neuropeptide Y Y2 receptor | P49146 | NPY-Y2 expressing cells, antagonist mode | inhibition, % at 2.7 µM | actives 0.99% (n = 140,000) | AID 793; in the data active = inhibition above about 17%;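 also: 0% = vehicle with agonist challenge and 100% = reference antagonist with challenge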
NPY-Y1 PAM-ag: potentiates or activates human NPY-Y1 receptor. P25929. NPY-Y1 expressing cells, potentiator/agonist activation. activation, % at 3.6 µM. actives 0.37% (n = 220,000). AID 1304; in the data active = activation above about 33%, passing the limit was not always enough;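 also: cells stimulated with NPY at EC10 then isoproterenol at EC100; 0% = low agonist plus stimulus and 100% = saturating agonist plus stimulus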
NPY Y1 blocker: NPY-Y1 (human) receptor antagonism. P25929. HEK293-CNG Y1 cells, membrane potential fluorescence; NPY at EC95, then isoproterenol. inhibition, % at 3.6 µM. actives 1% (n = 200,000). AID 1040;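 active = inhibition above the campaign mean inhibition of all tested compounds plus 3 SD, cut at about 20% in these data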;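 also: 0% = DMSO wells given NPY plus isoproterenol and 100% = isoproterenol alone without NPY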
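Test system: HEK293 cells co-expressing NPY Y1 receptor and cyclic-nucleotide gated channel; Also added: NPY (25 nM), isoproterenol (1 µM), Ro 20-1724 (25 µM); Compound dosing: one concentration, 3.6 µM, in 0.4% DMSO; Timing: dye 3 h, compound 60 min room temperature, stimulation 45 min; Technique: Membrane-potential fluorescent dye readout.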
NPY-Y1 antag ct: antagonizes human NPY-Y1, counter-screen to NPY-Y2 antagonists; shares compounds with NPY Y2 blocker; cell-based NPY-Y1 antagonism counterscreen; inhibition, % at 3.6 µM; actives 19% (n = 710); AID 1256; in the data active = inhibition above about 20%;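 also: cells challenged with NPY then isoproterenol with cAMP sensed through a CNG channel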
NPY2 antag conf: confirmation of human neuropeptide Y receptor Y2 antagonists; inhibition, % at 2.8 µM; HEK293 NPY-Y2 CNG channel, membrane potential fluorescence; shares compounds with NPY Y2 blocker; actives 32% (n = 710);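 active = mean inhibition of triplicate wells above the hit cutoff set in the primary screen, cut at about 17% in these data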;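 also: 0% = DMSO with NPY challenge and 100% = BIIE0246 high control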
* = called active by the depositor; ? = inconclusive; . = no result shown.

SMILES | Insulin prom up | NPY-Y2 PAM-ag | INS promoter inh | NPY Y2 blocker | NPY-Y1 PAM-ag | NPY Y1 blocker | NPY-Y1 antag ct | NPY2 antag conf
CCOC(=O)c1c(C)c(C(=O)NC2CCCCCC2)c(C)n1C | -0.8 | 5 | 12 | 4 | -6 | -1 | . | .
CCCC[n+]1c(-c2ccc(Cl)cc2Cl)csc1Nc1ccccc1 | -0.42 | 15 | . | 3 | -10 | 17 | . | .
Clc1ccc(Nc2nc(-c3ccncc3)cs2)cc1 | . | 3 | 35 | -7 | 19 | -15 | . | .
CCOC(=O)c1cc2c(=O)n3ccccc3nc2n(CCCOC)c1=NC(C)=O | . | 8 | 0 | 21* | 4 | -1 | 1 | 3
CC(C)CNC(=O)COC(=O)Cc1ccc(Cl)cc1 | 0.62 | -8 | . | . | 3 | 0 | . | .
Cc1c(NC(=O)C(Sc2ccccc2)c2ccccc2)cccc1[N+](=O)[O-] (configuration not stated) | -1.5 | -10 | -40 | 18* | 1 | 6 | 8 | 12
CCOC(=O)CSc1nc2c(sc3ccccc32)c(=O)n1CCCN1CCOCC1 | 0.01 | -5 | 3 | 19* | -20 | 14 | 21* | 15
Nc1cccnc1-n1nc(C(F)(F)F)cc1C(F)(F)F | 2.2 | 1 | . | . | -2 | 2 | . | .
O=C(Nc1ccc(O)c2c(=O)cc(-c3cccc(Cl)c3)oc12)c1ccc(F)cc1 | -0.01 | . | . | . | . | . | . | .
Clc1ccc(OCCn2c(-c3ccco3)nc3ccccc32)cc1 | . | -25 | 17 | 31* | -44 | 19 | 32* | 12
COc1ccc(NC(=O)CSc2nc3ccccc3c(=O)n2CCCN2CCCCC2)c(OC)c1 | 1.7 | -13 | 0 | 24* | -45 | 15 | 14 | 20*
CCC(c1nnnn1C1CCCCC1)N1CCN(C2CCCC2)CC1 (configuration not stated) | 0.26 | 2 | . | 27* | -22 | 9 | 11 | 12
Nc1nonc1-c1nc2ccccc2n1Cc1ccc(Cl)cc1 | -0.21 | 11 | . | 28* | 7 | 14 | 28* | 27*
COc1ccc(-n2c(Cc3cccn3C)nnc2SCC(=O)Nc2ccccc2C)cc1 | 0.11 | 0 | . | 2 | 4 | 2 | . | .
C=CCNc1nc2c(c(=O)[nH]c(=O)n2C)n1Cc1cccc(C)c1 | 0.27 | 2 | . | 1 | -4 | 4 | . | .
O=C(/C=C/c1ccc(Br)cc1)N1CCN(c2cccc(C(F)(F)F)c2)CC1 | 0.96 | -12 | . | 19* | -9 | 7 | 24* | 25*
CCCCOc1ccccc1NC(=O)Cn1c(-c2nonc2N)nc2ccccc21 | -0.8 | -1 | . | 51* | -7 | 7 | 50* | 93*
Cc1cc(C)n(-c2nc(Nc3ccccc3C(F)(F)F)nc(-n3nc(C)cc3C)n2)n1 | . | -2 | . | 19* | -19 | 4 | 10 | 7
COc1cccc(-c2nc(-c3ccc(NC(=O)Cc4ccccc4OC)cc3)no2)c1 | -0.65 | -19 | 67 | 23* | -53 | 5 | 5 | 115*
N#Cc1c(NC(=O)CCn2cnc3ccccc3c2=O)oc(-c2ccccc2)c1-c1ccccc1 | . | 6 | 75* | 20* | -17 | 20 | 23* | 11
Cc1ccc(Cn2c(NCCCn3ccnc3)nc3c2c(=O)n(C)c(=O)n3C)cc1 | . | 13 | 18 | 1 | 3 | 3 | . | .
COc1ccc(/C=C\c2cc(OC)c(OC)cc2CC[N+](C)(C)C)cc1OC | -0.85 | 8 | . | . | 7 | 0 | . | .
CCOC(=O)c1cnc(-c2ccccc2)nc1N(C)C | -0.47 | -5 | -86 | 8 | -9 | 4 | . | .
CN(C)c1ncnc(N(C)C)c1[N+](=O)[O-] | -1.6 | 0 | . | . | -12 | . | . | .
CCCCNC(=O)c1onc(CSc2cccc(C)c2)c1C(=O)O | 0.68 | -32 | . | 21* | -43 | 20 | 18 | 12
SMILES | Insulin prom up | NPY-Y2 PAM-ag | INS promoter inh | NPY Y2 blocker | NPY-Y1 PAM-ag | NPY Y1 blocker | NPY-Y1 antag ct | NPY2 antag conf
Cc1ccc(C2=NC3(CCCCC3)N=C2SCC(=O)Nc2ccc3c(c2)OCCO3)cc1 | 0.9 | 3 | -43 | 3 | -4 | 3 | . | .
CCN(CC)c1nc2cc(OC)ccc2cc1C#N | 0.25 | 15 | 1 | 23* | -2 | 3 | 1 | 4
Cc1ccnc(NC(=O)COc2c(C)cc(C)cc2[N+](=O)[O-])c1 | -0.18 | 7 | 23 | 8 | -25 | 3 | . | .
O=C(O)Cc1sc(Nc2ccccc2)nc1-c1cccs1 | 0.19 | -2 | . | . | 8 | . | . | .
CCCC(=O)Oc1ccc(-c2nccc(C(OC)OC)n2)cc1 | . | -2 | 36 | . | 6 | 3 | . | .
CC(C)(C)OC(=O)N1CCC2(CC1)C(C#N)=C(N)OC1=C2C(=O)CCC1 | -1.3 | 6 | 60 | . | 15 | 1 | . | .
CC12CCC(C(=O)O)(c3nc4cc([N+](=O)[O-])ccc4nc31)C2(C)C (configuration not stated) | -0.25 | 2 | . | . | 16 | . | . | .
COc1ccc(OC)c(N=C(N)N=C(N)N)c1 | -0.35 | 6 | . | . | -9 | -2 | . | .
CCOC(=O)/C(N=Nc1ccc(Cl)cc1)=C(/O)c1ccc([N+](=O)[O-])cc1 | -0.27 | -7 | 27 | 17* | 5 | 0 | -1 | -1
CCn1c(=N)n(CC(=O)C23CC4CC(CC(C4)C2)C3)c2ccccc21 | 0.09 | 5 | 26 | 27* | -1 | 9 | 21* | 32*
COc1cc2c(cc1NC(=O)CSc1nc3ccc(C)cc3[nH]1)oc1ccccc12 | 0.09 | 3 | 24 | 2 | -12 | -5 | . | .
CCN(CC)C(=O)CSc1nc(-c2ccc(C)cc2)nc2c1COC(C)(C)C2 | -0.94 | 6 | ? | 20* | 2 | 7 | 5 | 4
C/C(=N\NC(=O)C(=O)N/N=C(\C)c1cccc(O)c1)c1cccc(O)c1 | 0.54 | -7 | 24 | . | -16 | 1 | . | .
COCCCn1c(SCc2nnc(-c3ccc(OC)c(OC)c3)o2)nc2ccccc2c1=O | -1.8 | -6 | -37 | 16 | -24 | 14 | . | .
OC1(c2ccccc2)CCN(Cc2ccccc2)C2CCCCC21 (configuration not stated) | -0.9 | -25 | -34 | 29* | -27 | 18 | 19 | 43*
COc1ccccc1C(c1nnnn1CCc1ccccc1)N1CCCCCC1 (configuration not stated) | -2.1 | 1 | -7 | 26* | 7 | 15 | 6 | 4
CCCCNC(=O)c1onc(CSc2ccccc2F)c1C(=O)O | -0.13 | -21 | . | 37* | -35 | 16 | 20 | 18*
Clc1ccc(-c2nnn(Cc3nc4ccccc4s3)n2)cc1 | 0.25 | -22 | 62 | 18* | -38 | 11 | 20 | 24*
COc1ccc(OC)c(-n2c(-c3cc(-c4ccccc4)n[nH]3)n[nH]c2=S)c1 | -0.1 | -10 | . | 2 | -16 | 9 | . | .
O=C(NCCNS(=O)(=O)c1ccc(Cl)cc1)c1cc(OCC(F)(F)F)ccc1OCC(F)(F)F | 1.2 | 8 | -47 | 38* | 27 | -7 | 0 | 0
